In general, inhibition refers to the change of the read-out against control, counted positive when it falls. A word on the logP: it is a log measure of how a compound divides between an organic and an aqueous phase. A higher logP goes with higher lipophilicity.

Our source for the inhibition and logP values is ChEMBL document CHEMBL1156619, “TX-2152: a conformationally rigid and electron-rich diyne analogue of FTY720 with in vivo antiangiogenic activity” (Bioorg Med Chem, 2008).

The species entered for data set [1] is Gallus gallus. Briefly: Antiangiogenic activity in chick embryo chorioallantoic membrane assessed as number of eggs showing 3 mm avascular zone at 10 ug. The data set is classed as functional, tissue-based. The gist of the method: (§1)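 Fertilized chicken eggs held at 37.6 °C, humidified, for 4 days; 3 mL albumin withdrawn and air sac displaced to drop the CAM, window capped, incubation at 39.0 °C. Next day a silicon ring placed on the 2–3 mm CAM and test solution applied dropwise at room temperature. Compounds in DMSO, vehicle control 0.05% DMSO in 1% methyl cellulose/0.9% NaCl. After 1 day incubator raised to 39.5 °C and eggs incubated 1 more day. Vessels then visualized by injecting fat emulsion (1 mL) into the CAM and scored for inhibition.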

For data set [2], the species on record is Gallus gallus. Briefly: Antiangiogenic activity in chick embryo chorioallantoic membrane assessed as number of eggs showing 3 mm avascular zone at 5 ug. Type of data set: functional, tissue-based. The gist of the method:
as §1

The species entered for data set [3] is Gallus gallus. In words: Antiangiogenic activity in chick embryo chorioallantoic membrane assessed as number of eggs showing 3 mm avascular zone at 1 ug. Type of data set: functional, tissue-based. The procedure, abridged:
as §1

The species named for data set [4] is Gallus gallus. In words: Antiangiogenic activity in chick embryo chorioallantoic membrane assessed as number of eggs showing 3 mm avascular zone at 2.5 ug. The data set is classed as functional, tissue-based. The gist of the method:
as §1

Data set [5] is described as follows: Hydrophobicity, Log P of the compound. As to conditions: octanol/water. The data set is classed as physicochemical. The procedure, abridged: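 Observed logP (logPow) measured by HPLC on a C18 column. Mobile phase methanol/water 3:1 (v/v) at 1.0 mL/min, UV detection at 254 nm. Test and reference compounds dissolved in mobile phase for injection.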
The species entered for data set [6] is Gallus gallus. Briefly: Antiangiogenic activity in chick embryo chorioallantoic membrane assessed as number of eggs showing 3 mm avascular zone at 100 ug. Type of data set: functional, tissue-based. The procedure, abridged:
as §1

Take `CO[C@@H]1[C@H](OC(=O)NC(=O)CCl)CC[C@]2(CO2)[C@H]1[C@@]1(C)O[C@@H]1CC=C(C)C`: the inhibition in the data set filed under Gallus gallus [1] is 82%; in the data set filed under Gallus gallus [2], 78%; in the data set listed under Gallus gallus [3], 50%.
For the compound `C#CC#CC#Cc1ccc(CCC(N)(CO)CO)cc1`, the inhibition in the data set listed under Gallus gallus [1] was determined as 60%; in the data set listed under Gallus gallus [2], 67%; in the data set listed under Gallus gallus [4], 67%; in the data set listed under Gallus gallus [3], 40%.
In data set [5], `CC(=O)NC(CCc1ccc(C#CC#C[Si](C)(C)C)cc1)(COC(C)=O)COC(C)=O` returned a logP of 4.97.
Turning to `CCCCCCCCc1ccc(CCC(N)(CO)CO)cc1`, the inhibition in the data set filed under Gallus gallus [1] came to 77%; in the data set listed under Gallus gallus [6], 100%; in the data set listed under Gallus gallus [3] it was 40%.
`CC(=O)NC(CCc1ccc(C#C[Si](C)(C)C)cc1)(COC(C)=O)COC(C)=O` registered a logP in data set [5] of 4.07.
Consider `C#Cc1ccc(CCC(N)(CO)CO)cc1`, for which the inhibition in the data set listed under Gallus gallus [1] was 42%; in the data set filed under Gallus gallus [2], 17%; in the data set filed under Gallus gallus [3], 17%.
`CC(=O)NC(CCc1ccc(C#CC#CC#C[Si](C)(C)C)cc1)(COC(C)=O)COC(C)=O` showed a logP in data set [5] of 5.9.
Consider `C#CC#Cc1ccc(CCC(N)(CO)CO)cc1`, for which the inhibition in the data set filed under Gallus gallus [1] came out at 90%; in the data set listed under Gallus gallus [2], 79%; in the data set filed under Gallus gallus [4], 71%; in the data set listed under Gallus gallus [3], 35%.
